Results taken from ChEMBL document CHEMBL4732230, “Design, synthesis, and biological evaluation of 4-benzoylamino-1H-pyrazole-3-carboxamide derivatives as potent CDK2 inhibitors” (Eur J Med Chem, 2021).

Key:
[1] = molecular target: Cyclin-dependent kinase 1/cyclin B1 (Homo sapiens, UniProt P06493); format: protein-complex assay
CDK2/Cyclin A2 = CDK2/Cyclin A2 (Homo sapiens, UniProt P24941); test: Inhibition of CDK2/cyclin A2 (unknown origin) using FAM-labeled peptide and ATP as substrate preincubated for 10 mins followed by substrate addition by mobility shift assay; format: protein-complex assay
A2058 = test: Antiproliferative activity against human A2058 cells assessed as reduction in cell viability measured after 96 hrs by Celltiter-Glo luminescent assay; format: functional, cell-based; settings: A2058, 96 h
In short: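 Cells in DMEM (A2058, MRC5) or RPMI 1640 (MV4-11), each with 10% fetal bovine serum and 1% penicillin/streptomycin. Cells were plated in 96-well plates and exposed to serially concentrated compound for 96 h, with DMSO as control. Viability was read by CellTiter-Glo luminescence and IC50 derived.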

Cyclin-dependent kinase 1/cyclin B1, sequence (P06493 whole entry): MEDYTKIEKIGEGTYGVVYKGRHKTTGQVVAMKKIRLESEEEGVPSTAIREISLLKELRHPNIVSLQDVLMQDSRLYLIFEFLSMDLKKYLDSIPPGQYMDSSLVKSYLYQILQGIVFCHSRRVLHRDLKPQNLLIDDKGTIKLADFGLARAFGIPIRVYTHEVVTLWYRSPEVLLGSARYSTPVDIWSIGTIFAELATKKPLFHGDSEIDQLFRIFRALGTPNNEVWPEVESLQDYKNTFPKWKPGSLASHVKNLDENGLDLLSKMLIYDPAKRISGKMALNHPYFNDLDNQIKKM
Cyclin-dependent kinase 1/cyclin B1, sequence (P14635 whole entry, further chain): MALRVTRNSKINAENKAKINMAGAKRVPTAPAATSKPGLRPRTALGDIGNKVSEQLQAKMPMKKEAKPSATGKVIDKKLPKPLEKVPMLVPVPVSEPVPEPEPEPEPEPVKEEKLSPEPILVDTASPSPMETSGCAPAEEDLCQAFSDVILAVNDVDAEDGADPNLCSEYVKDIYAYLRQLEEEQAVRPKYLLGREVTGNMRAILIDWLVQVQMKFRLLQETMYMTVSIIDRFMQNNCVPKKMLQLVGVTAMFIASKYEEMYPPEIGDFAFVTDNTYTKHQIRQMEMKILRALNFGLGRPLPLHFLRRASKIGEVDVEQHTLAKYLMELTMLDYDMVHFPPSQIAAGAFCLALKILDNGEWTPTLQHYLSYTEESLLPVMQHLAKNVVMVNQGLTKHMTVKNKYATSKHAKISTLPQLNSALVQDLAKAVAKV

Row | Compound | IC50 [1] [µM] | IC50 (CDK2/Cyclin A2) [µM] | IC50 (A2058) [µM]
1 | O=C(Nc1ccc(F)cc1)c1n[nH]cc1NC(=O)c1c(F)ccc(-c2cccc(O)c2)c1F | 0.236 | 0.026 | –
2 | COc1ccc(-c2ccc(F)c(C(=O)Nc3c[nH]nc3C(=O)Nc3ccc(F)cc3)c2F)cn1 | 0.712 | 0.144 | –
3 | O=C(Nc1ccc(F)cc1)c1n[nH]cc1NC(=O)c1c(F)cccc1F | 0.014 | – | 1.01

The remaining compounds from weak to strong by IC50 [1], led by results:

Row | IC50 [1] [µM] | IC50 (CDK2/Cyclin A2) [µM] | Compound | IC50 (A2058) [µM]
4 | 0.432 | 0.086 | O=C(Nc1ccc(F)cc1)c1n[nH]cc1NC(=O)c1c(F)ccc(-c2ccccc2)c1F | 2.37
5 | 0.35 | 0.067 | CN1CCN(CCNC(=O)c2cccc(-c3ccc(F)c(C(=O)Nc4c[nH]nc4C(=O)Nc4ccc(F)cc4)c3F)c2)CC1 | –
